Where “and” joins values, the source holds several entries; their conditions need not be identical. Equal values may be shown once.
Assays:
P388 [1] = experiment: In vivo antitumor activity was determined against P 388 leukemia cells implanted (ip) in BDF1 mice at a dose of 60 mg/kg; format: functional, Mus musculus
How it was run: (§1)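 Groups of eight BDF1 mice received 10⁶ P388 cells ip on day 0. Control groups of 18 mice received saline. Read-out is T/C (%). T/C ≤85% is scored toxic and ≥125% significant activity. Some doses were repeated in an independent multidose assay.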

HeLa = experiment: In vitro cytotoxic activity against HeLaS3 cells in tissue culture was determined; format: functional, cell-based; conditions: Homo sapiens
How it was run: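 HeLa S3 cells grown in tissue culture. Read-out is the concentration giving 50% inhibition. Significant cytotoxicity is defined as 50% inhibition at <1 µg/mL. Values are the mean of three independent experiments.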

P388 [2] = experiment: In vivo antitumor activity was determined against P 388 leukemia cells implanted (ip) in BDF1 mice at a dose of 175 mg/kg; format: functional, Mus musculus; how it was run: as §1
P388 [3] = experiment: In vivo antitumor activity was determined against P 388 leukemia cells implanted (ip) in BDF1 mice at a dose of 90 mg/kg; format: functional, Mus musculus; how it was run: as §1
P388 [4] = experiment: In vivo antitumor activity was determined against P 388 leukemia cells implanted (ip) in BDF1 mice at a dose of 100 mg/kg; format: functional, Mus musculus; how it was run: as §1
P388 [5] = experiment: In vivo antitumor activity was determined against P 388 leukemia cells implanted (ip) in BDF1 mice at a dose of 25 mg/kg; format: functional, Mus musculus; how it was run: as §1
P388 [6] = experiment: In vivo antitumor activity was determined against P 388 leukemia cells implanted (ip) in BDF1 mice at a dose of 75 mg/kg; format: functional, Mus musculus; how it was run: as §1
P388 [7] = experiment: In vivo antitumor activity was determined against P 388 leukemia cells implanted (ip) in BDF1 mice at a dose of 75; format: functional, Mus musculus; how it was run: as §1
P388 [8] = experiment: In vivo antitumor activity was determined against P 388 leukemia cells implanted (ip) in BDF1 mice at a dose of 150 mg/kg; format: functional, Mus musculus; how it was run: as §1
P388 [9] = experiment: In vivo antitumor activity was determined against P 388 leukemia cells implanted (ip) in BDF1 mice at a dose of 50 mg/kg; format: functional, Mus musculus; how it was run: as §1
P388 [10] = experiment: In vivo antitumor activity was determined against P 388 leukemia cells implanted (ip) in BDF1 mice a dose of 75 mg/kg; format: functional, Mus musculus; how it was run: as §1
P388 [11] = experiment: In vivo antitumor activity was determined against P 388 leukemia cells implanted (ip) in BDF1 mice at a dose of 30 mg/kg; format: functional, Mus musculus; how it was run: as §1

Row | SMILES | IC50 (HeLa) [µg/mL] | other results
1 | CN(C)CCCCCNc1ccc([N+](=O)[O-])c2nc3ccccc3c(O)c12.Cl | 0.13 | T/C (P388 [1]): 144%
2 | CCCc1nc2ccc(NCCN(C)C)c3c(=O)c4ccccc4n1c23.Cl.Cl | 0.2 | T/C (P388 [2]): 211% and 233%
3 | CCc1nc2ccc(NCCCN(C)C)c3c(=O)c4ccccc4n1c23.Cl.Cl | 0.25 | T/C (P388 [3]): 130%
4 | CN(C)CCCCCNc1ccc2ncn3c4ccccc4c(=O)c1c23.Cl.Cl | 0.5 | T/C (P388 [4]): 110%
5 | CN(C)CCCNc1ccc(N)c2nc3ccccc3c(O)c12.Cl.Cl | 0.25 | T/C (P388 [5]): <85%
6 | CC(=O)Nc1ccc(NCCCN(C)C)c2c(O)c3ccccc3nc12.Cl.Cl | > 5 | –
7 | CCCCCCCCc1nc2ccc(NCCN(C)C)c3c(=O)c4ccccc4n1c23.Cl.Cl | 0.2 | T/C (P388 [6]): <85%
8 | CN(C)CCCNc1ccc([N+](=O)[O-])c2nc3ccccc3c(O)c12.Cl | 0.04 | T/C (P388 [4]): 189%; T/C (P388 [7]): 190%
9 | Cc1nc2ccc(NCCCN(C)C)c3c(=O)c4ccccc4n1c23.Cl.Cl | 0.11 | T/C (P388 [8]): 122%
10 | CN(C)CCNc1ccc2nc(-c3ccccc3)n3c4ccccc4c(=O)c1c23.Cl.Cl | 0.43 | T/C (P388 [9]): 150%
11 | CCc1nc2ccc(NCCN(C)C)c3c(=O)c4ccccc4n1c23.Cl.Cl | 0.11 | T/C (P388 [4]): 200%
12 | CN(C)CCCCCNc1ccc(N)c2nc3ccccc3c(O)c12.Cl.Cl | 1.05 | –
13 | CC(C)c1nc2ccc(NCCN(C)C)c3c(=O)c4ccccc4n1c23.Cl.Cl | 0.37 | T/C (P388 [8]): 166%
14 | CC(=O)Nc1ccc(NCCN(C)C)c2c(O)c3ccccc3nc12.Cl.Cl | > 5 | T/C (P388 [10]): 137%
15 | CN(C)CCNc1ccc(N)c2nc3ccccc3c(O)c12.Cl.Cl | 2.93 | T/C (P388 [4]): <85%
16 | Cc1nc2ccc(NCCN(C)C)c3c(=O)c4ccccc4n1c23.Cl.Cl | 0.05 | T/C (P388 [9]; 50 mg/kg): 190% and 230%
17 | CN(C)CCNc1ccc2ncn3c4ccccc4c(=O)c1c23.Cl.Cl | 0.06 | T/C (P388 [5]; 25 mg/kg): 180% and 188%
18 | CN(C)CCCNc1ccc2nc(-c3ccccc3)n3c4ccccc4c(=O)c1c23.Cl.Cl | 0.28 | T/C (P388 [11]): 110%
19 | CN(C)CCCNc1ccc2ncn3c4ccccc4c(=O)c1c23.Cl.Cl | 0.15 | T/C (P388 [4]; 100 mg/kg): 133% and 120%
20 | CN(C)CCNc1ccc([N+](=O)[O-])c2nc3ccccc3c(O)c12.Cl | 0.15 | T/C (P388 [5]; 25 mg/kg): 160% and 166%; T/C (P388 [9]): 185%

Reference: ChEMBL document CHEMBL1125144, “5-[(Aminoalkyl)amino]imidazo[4,5,1-de]acridin-6-ones as a novel class of antineoplastic agents. Synthesis and biological activity” (J Med Chem, 1990)
